Experimental data from ChEMBL document CHEMBL1154181 (J Med Chem, 2009).

Key:
Mus musculus [1] = experiment: Ratio of compound ED50 to morphine ED50 for antinociceptive activity against radiant heat-induced nociception in icv dosed CD1 mouse; assay type: functional
How it was run: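 Male CD-1 mice (25–30 g) given the compound or morphine hydrochloride into the right lateral ventricle. Tail flick used radiant heat focused 3–4 cm from the tail tip, with a 15 s cutoff, and latency was read at 15–120 min. %MPE was made quantal at peak time. ED50 came from at least four groups of six mice, and both ED50s were obtained the same way.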

Mus musculus [2] = experiment: Ratio of morphine ED50 to compound ED50 for antinociceptive activity against thermal nociception in po dosed CD1 mouse; assay type: functional
How it was run: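 Compound and morphine were dosed po in male CD-1 mice. Hot plate was held at 48.5 ± 0.1 °C, scored as paw lick, jerk or jump, with a 60 s cutoff, read at 15–90 min. Tail flick used radiant heat with a 15 s cutoff. Baseline was the mean of three readings. Peak-time %MPE was made quantal, and ED50 came from at least four groups of six mice.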

[3] = target: T1, Alpha-1A adrenergic receptor (Rattus norvegicus, UniProt P43140); experiment: Displacement of [3H]prazosin from adrenergic alpha1A receptor in Wistar rat submaxillary gland after 60 mins; assay type: tissue-based
T1 sequence (P43140 whole entry): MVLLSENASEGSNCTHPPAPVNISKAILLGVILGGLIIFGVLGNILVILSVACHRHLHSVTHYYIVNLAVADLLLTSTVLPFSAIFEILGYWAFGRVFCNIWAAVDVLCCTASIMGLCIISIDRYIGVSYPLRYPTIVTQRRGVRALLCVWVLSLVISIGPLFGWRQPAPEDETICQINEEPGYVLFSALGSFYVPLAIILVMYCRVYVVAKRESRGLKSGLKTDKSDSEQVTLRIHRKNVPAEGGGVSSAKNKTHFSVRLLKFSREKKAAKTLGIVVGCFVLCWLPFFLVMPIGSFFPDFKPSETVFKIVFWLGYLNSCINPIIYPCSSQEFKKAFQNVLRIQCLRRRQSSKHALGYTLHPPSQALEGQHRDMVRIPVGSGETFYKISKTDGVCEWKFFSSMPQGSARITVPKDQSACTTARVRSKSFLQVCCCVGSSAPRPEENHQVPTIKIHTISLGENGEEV

[4] = target: T2, Alpha-2C adrenergic receptor (Homo sapiens) (UniProt P18825); experiment: Inhibition of radioligand binding to human adrenergic Alpha-2C receptor at 10 uM after 60 mins
T2 sequence (whole entry): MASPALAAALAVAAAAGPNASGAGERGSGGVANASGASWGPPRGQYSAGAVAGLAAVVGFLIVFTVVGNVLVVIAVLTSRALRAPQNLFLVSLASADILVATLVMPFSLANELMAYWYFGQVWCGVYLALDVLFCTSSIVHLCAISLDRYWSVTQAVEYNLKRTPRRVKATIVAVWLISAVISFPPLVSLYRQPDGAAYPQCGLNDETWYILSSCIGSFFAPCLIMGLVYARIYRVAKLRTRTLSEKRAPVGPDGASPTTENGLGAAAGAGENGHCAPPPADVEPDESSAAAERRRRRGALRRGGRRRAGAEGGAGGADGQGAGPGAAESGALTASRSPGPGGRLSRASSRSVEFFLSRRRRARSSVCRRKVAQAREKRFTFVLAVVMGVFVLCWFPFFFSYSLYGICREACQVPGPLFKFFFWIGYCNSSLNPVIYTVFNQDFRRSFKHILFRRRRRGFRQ

[5] = target: T3, Alpha-2A adrenergic receptor (Homo sapiens, UniProt P08913); experiment: Displacement of [3H][…] from human recombinant adrenergic alpha2A receptor expressed in insect Sf9 cells after 60 mins
T3 sequence (P08913 whole entry): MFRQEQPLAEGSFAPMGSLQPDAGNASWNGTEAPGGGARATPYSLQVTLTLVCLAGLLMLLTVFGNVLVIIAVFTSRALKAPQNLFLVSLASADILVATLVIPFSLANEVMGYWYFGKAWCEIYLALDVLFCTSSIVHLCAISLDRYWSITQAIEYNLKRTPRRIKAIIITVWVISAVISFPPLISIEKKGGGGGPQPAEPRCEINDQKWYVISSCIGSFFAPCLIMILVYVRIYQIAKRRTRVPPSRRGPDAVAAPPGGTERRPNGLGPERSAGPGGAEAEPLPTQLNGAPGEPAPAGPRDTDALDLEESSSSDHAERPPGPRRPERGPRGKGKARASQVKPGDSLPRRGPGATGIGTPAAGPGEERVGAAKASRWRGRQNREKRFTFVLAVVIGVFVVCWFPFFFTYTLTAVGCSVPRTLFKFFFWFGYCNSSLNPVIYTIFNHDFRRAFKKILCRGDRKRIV

Mus musculus [6] = experiment: Antinociceptive activity in sc dosed mouse assessed as reduction in number of noxious stimulus-induced writhes; assay type: functional
Mus musculus [7] = experiment: Antinociceptive activity against radiant heat-induced nociception in po dosed CD1 mouse assessed as increase in tail withdrawal latency measured after 15 to 120 mins postdose by tail flick test in presence of 1 mg/kg, ip opioid receptor antagonist naloxone hydrochloride administered 30 mins before compound infusion; assay type: functional
How it was run: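 Antagonist given ip 30 min before oral dosing (naloxone 1, mecamylamine 2, yohimbine 2, CGP 35348 50 mg/kg). Tail flick with radiant heat at the tail tip, cut-off 15 s; latencies at 15–120 min converted to %MPE. Peak-time quantal response (≥50% MPE); ED50 from at least four groups of six male CD-1 mice.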

Mus musculus [8] = experiment: (§1) Antinociceptive activity against thermal nociception in po dosed CD1 mouse assessed as increase in latency period to elicit jumping or hind paw licking measured after 15 to 90 mins postdose by hot plate method in presence of 50 mg/kg, ip GABAB receptor antagonist CGP 35348 administered 30 mins before compound infusion; assay type: functional
How it was run: (§2)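 Antagonist given ip 30 min before oral dosing (naloxone 1, mecamylamine 2, yohimbine 2, CGP 35348 50 mg/kg). Hot plate at 48.5 ± 0.1 °C inside a cylinder, cut-off 60 s; latencies at 15–90 min as %MPE. Peak-time quantal response (≥50% MPE); ED50 from at least four groups of six male CD-1 mice.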

Mus musculus [9] = experiment: as §1, with “2” for “50”, “alpha-2-adrenergic” for “GABAB”, “yohimbine hydrochloride” for “CGP 35348”; assay type: functional; how it was run: as §2
Mus musculus [10] = experiment: Antinociceptive activity against radiant heat-induced nociception in CD1 mouse assessed as tail withdrawal latency at 1 mg/kg, po measured after 15 to 120 mins postdose by tail flick test; assay type: functional
How it was run: (§3)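 Male CD-1 mice (25–30 g), dosed orally at 1 mg/kg. Tail flick: radiant heat focused 3–4 cm from the tail tip, cut-off 15 s at 15 V. Hot plate: 48.5 ± 0.1 °C, licking, paw jerk or jump, cut-off 60 s. Baseline is the mean of three readings 15 min apart. Latency followed to 120 min (tail) or 90 min (plate); data as %MPE.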

Mus musculus [11] = experiment: Antinociceptive activity against thermal nociception in po dosed CD1 mouse assessed as latency period to elicit jumping or hind paw licking at 1 mg/kg, po measured after 15 to 90 mins postdose by hot plate method; assay type: functional; how it was run: as §3

In the case of `C=Cc1c(C)nn(CCCN2CCN(c3ccc(C)cc3)CC2)c(=O)c1N`, the “Ratio ED50” value (Mus musculus [1]) is reported as 3, the “Ratio ED50” value (Mus musculus [2]) is reported as 4 and the IC50 [3] is reported as 56 nM. The Emax [4] was 71%, the IC50 [5] was 320 nM and the ED50 (Mus musculus [6]) was 2.5 mg/kg. It also gave an ED50 (Mus musculus [7]) of 1.2 mg/kg, an ED50 (Mus musculus [8]) of 0.6 mg/kg and an ED50 (Mus musculus [9]) of 8.6 mg/kg. It also gave an Activity (Mus musculus [10]) of 30 min and an Activity (Mus musculus [11]) of 30 min.
